ChEMBL document CHEMBL4270650, “Discovery of novel human inosine 5'-monophosphate dehydrogenase 2 (hIMPDH2) inhibitors as potential anticancer agents” (Eur J Med Chem, 2018)
≈ marks a conversion by molar mass, not a printed value. Counter-ions that a name gives are not always drawn. Values belong to the molecule of their own block, whether it stands above or below them. Calls of active or inactive are those of the source. No cut-off for these calls is given here.

Experiments:
[1] = target: T1, Inosine-5'-monophosphate dehydrogenase 2 (Homo sapiens, UniProt P12268); experiment: Inhibition of human IMPDH2 using IMP at 10 uM as substrate in presence of NAD+ after 30 mins relative to control
Outline: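 Purchased purified hIMPDH2, 0.15 mU/well, in 100 mM Tris-HCl pH 8.6, 100 mM KCl, 5 mM DTT and 4% v/v DMSO. Started with 0.2 mM IMP plus 0.2 mM NAD+ and run 30 min at 37 °C. NADH read at 340 nm. Screen at 10 µM gave % inhibition.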

[2] = target: T1, Inosine-5'-monophosphate dehydrogenase 2; experiment: Inhibition of human IMPDH2 using IMP as substrate in presence of NAD+ after 30 mins
Outline: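 Purchased purified hIMPDH2, 0.15 mU/well, in 100 mM Tris-HCl pH 8.6, 100 mM KCl, 5 mM DTT and 4% v/v DMSO. Started with 0.2 mM IMP plus 0.2 mM NAD+ and run 30 min at 37 °C. NADH read at 340 nm.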

[3] = Cytotoxicity against mouse NIH/3T3 cells assessed as cell viability at 10 uM after 48 hrs by MTT assay relative to control; assay type: cell-based, NIH3T3; conditions: read-out: Activity
Outline: (§1)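 NIH-3T3 mouse embryonic fibroblasts grown in DMEM with 10% FBS and penicillin-streptomycin at 37 °C, 5% CO2. Seeded at 10,000 cells/well and dosed after 24 hr, DMSO vehicle, triplicate wells. After 48 hr exposure, MTT (5 mg/mL) added for 4 hr and formazan dissolved in DMSO. Absorbance read at 540/630 nm. Viability expressed as % of control, mean ± SD.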

[4] = Octanol-buffer partition coefficient, log D of the compound at pH 7.4 after 2 hrs by HPLC analysis; assay type: physicochemical
Outline: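 DMSO stock added to pre-saturated 1:1 1-octanol/pH 7.4 buffer and shaken 2 hr at 37 °C, 200 rpm. Phases separated and each quantified by HPLC on a C18 column with isocratic acetonitrile:water 80:20 at 1 mL/min. logD7.4 taken from the octanol-to-buffer concentration ratio.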

DU-145 [5] = experiment: Cytotoxicity against human DU145 cells assessed as reduction in cell viability after 48 hrs by MTT assay; assay type: functional, cell-based; conditions: DU-145, 48 h
Outline: (§2)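 Cells grown in DMEM with 10% FBS and penicillin-streptomycin at 37 °C, 5% CO2. Seeded at 10,000 (MDA-MB-231), 8,000 (DU145) or 5,000 (U87 MG) cells/well. Treated 24 hr later with 0.01–100 µM, each dilution in triplicate, DMSO vehicle. After 48 hr, MTT (5 mg/mL) for 4 hr, formazan dissolved in DMSO. Absorbance read at 540 nm with 630 nm background. IC50 taken from mean of triplicate readings.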

[6] = Cytotoxicity against human PBMC assessed as cell viability at 10 uM after 48 hrs by MTT assay relative to control; assay type: cell-based; conditions: read-out: Activity
MDA-MB-231 [7] = experiment: Cytotoxicity against human MDA-MB-231 cells assessed as reduction in cell viability after 48 hrs by MTT assay; assay type: functional, cell-based; conditions: MDA-MB-231, 48 h; outline: as §2
[8] = Cytotoxicity against mouse NIH/3T3 cells assessed as cell viability at 100 uM after 48 hrs by MTT assay relative to control; assay type: cell-based, NIH3T3; conditions: read-out: Activity; outline: as §1
U-87 MG [9] = experiment: Potency index, ratio of mycophenolic acid IC50 to compound IC50 for cytotoxicity against human U87MG cells; assay type: functional, U-87MG ATCC
U-87 MG [10] = experiment: Cytotoxicity against human U87MG cells assessed as reduction in cell viability after 48 hrs by MTT assay; assay type: functional, cell-based, U-87MG ATCC; outline: as §2
[11] = Solubility in pH 7.4 sodium phosphate buffer after 2 hrs by HPLC analysis; assay type: physicochemical; conditions: read-out: -log(solubility) (converted)
Outline: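 DMSO stock diluted 1:100 into 50 mM sodium phosphate, pH 7.4, and shaken 2 hr at 37 °C, 200 rpm. Centrifuged 20 min at 4000 rpm; supernatant diluted 1:1 with acetonitrile and filtered. Quantified by C18 HPLC (acetonitrile:water 80:20, isocratic) against a calibration curve of 0.78–100 µM made in 1:1 buffer/acetonitrile.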

MDA-MB-231 [12] = experiment: Potency index, ratio of mycophenolic acid IC50 to compound IC50 for cytotoxicity against human MDA-MB-231 cells; assay type: functional
DU-145 [13] = experiment: Potency index, ratio of mycophenolic acid IC50 to compound IC50 for cytotoxicity against human DU145 cells; assay type: functional

inhibition [1]: 76.3% | IC50 [2]: 4540 nM
SMILES: O=C(COc1ccc(C(=O)/C=C/c2cccs2)cc1)Nc1ccc2c(c1)COC2=O

inhibition [1]: 52.2%
SMILES: O=C(COc1ccc(C(=O)/C=C/c2ccc(OCc3ccccc3)cc2)cc1)Nc1ccc2c(c1)COC2=O

logD at 2 h [4]: 2.99 | inhibition [1]: 94.2% | solubility at 2 h [11]: 1.55 µM (≈ 0.696 µg/mL) | IC50 [2]: 360 nM
SMILES: O=C(COc1ccc(C(=O)/C=C/c2c(F)cccc2F)cc1)Nc1ccc2c(c1)COC2=O
viability at 48 h, 10 µM [3]: 98.5% | IC50 (DU-145 [5]): 1900 nM | viability at 48 h, 10 µM [6]: 77% | IC50 (MDA-MB-231 [7]): 2410 nM | viability at 48 h, 100 µM [8]: 70.2% | Ratio IC50 (U-87 MG [9]): 3 | IC50 (U-87 MG [10]): 3670 nM

inhibition [1]: 63.5%
SMILES: CCOc1ccc(/C=C/C(=O)c2ccc(OCC(=O)Nc3ccc(OC)c(OC)c3)cc2)cc1

inhibition [1]: 71.3% | IC50 [2]: 7380 nM
SMILES: COc1cc(/C=C/C(=O)c2ccc(OCC(=O)Nc3ccc4c(c3)COC4=O)cc2)cc(OC)c1OC

inhibition [1]: 57.3%
SMILES: O=C(COc1ccc(C(=O)/C=C/c2ccco2)cc1)Nc1ccc2c(c1)COC2=O

inhibition [1]: 39.1%
SMILES: O=C(COc1ccc(C(=O)/C=C/c2ccc(OCc3ccc(Cl)cc3)cc2)cc1)Nc1ccc2c(c1)COC2=O

inhibition [1]: 33.6%
SMILES: COc1ccc(/C=C/C(=O)c2ccc(OCC(=O)Nc3ccc(OC)c(OC)c3)cc2)cc1

inhibition [1]: 57.7%
SMILES: CCCCOc1ccc(/C=C/C(=O)c2ccc(OCC(=O)Nc3ccc4c(c3)COC4=O)cc2)cc1

inhibition [1]: 65.5%
SMILES: CCOc1ccc(/C=C/C(=O)c2ccc(OCC(=O)Nc3ccc4c(c3)COC4=O)cc2)cc1

inhibition [1]: 60.1%
SMILES: CCCOc1ccc(/C=C/C(=O)c2ccc(OCC(=O)Nc3ccc4c(c3)COC4=O)cc2)cc1

inhibition [1]: 63.2%
SMILES: O=C(COc1ccc(C(=O)/C=C/c2ccc([N+](=O)[O-])cc2)cc1)Nc1ccc2c(c1)COC2=O

inhibition [1]: 87.9% | IC50 [2]: 570 nM
SMILES: O=C(COc1ccc(/C=C/C(=O)c2ccc(F)cc2)cc1)Nc1ccc2c(c1)COC2=O
viability at 48 h, 10 µM [3]: 90.3% | IC50 (DU-145 [5]): 6880 nM | IC50 (MDA-MB-231 [7]): 5420 nM | viability at 48 h, 100 µM [8]: 80.2% | IC50 (U-87 MG [10]): 6050 nM

inhibition [1]: 59.5%
SMILES: O=C(COc1ccc(C(=O)/C=C/c2ccccc2Cl)cc1)Nc1ccc2c(c1)COC2=O

inhibition [1]: 36.7%
SMILES: O=C(COc1ccc(C(=O)/C=C/c2ccc(OCc3ccc(Cl)cc3Cl)cc2)cc1)Nc1ccc2c(c1)COC2=O

inhibition [1]: 95.6% | IC50 [2]: 660 nM
SMILES: COc1ccc(/C=C/C(=O)c2ccc(OCC(=O)Nc3ccc4c(c3)COC4=O)cc2)cc1
viability at 48 h, 10 µM [3]: 90.9% | IC50 (DU-145 [5]): 2130 nM | viability at 48 h, 10 µM [6]: 86% | IC50 (MDA-MB-231 [7]): 3030 nM | viability at 48 h, 100 µM [8]: 63.7% | IC50 (U-87 MG [10]): 4900 nM

inhibition [1]: 91.5% | IC50 [2]: 360 nM
SMILES: COc1cccc(/C=C/C(=O)c2ccc(OCC(=O)Nc3ccc4c(c3)COC4=O)cc2)c1
viability at 48 h, 10 µM [3]: 87.1% | IC50 (DU-145 [5]): 2550 nM | IC50 (MDA-MB-231 [7]): 3420 nM | viability at 48 h, 100 µM [8]: 62.6% | IC50 (U-87 MG [10]): 5750 nM

inhibition [1]: 65.5%
SMILES: COc1ccc(/C=C/C(=O)c2ccc(OCC(=O)Nc3ccc4c(c3)COC4=O)cc2)cc1OC

inhibition [1]: 62.1%
SMILES: O=C(COc1ccc(C(=O)/C=C/c2ccc(Cl)cc2)cc1)Nc1ccc2c(c1)COC2=O

inhibition [1]: 79.1% | IC50 [2]: 790 nM
SMILES: O=C(COc1ccc(C(=O)/C=C/c2ccccc2)cc1)Nc1ccc2c(c1)COC2=O

inhibition [1]: 57%
SMILES: COc1ccc(/C=C/C(=O)c2cccc(OCC(=O)Nc3ccc4c(c3)COC4=O)c2)cc1OC

More lines, now with the values behind:

SMILES: COc1ccc(NC(=O)COc2ccc(C(=O)/C=C/c3ccc(Cl)cc3)cc2)cc1OC
inhibition [1]: 30.1%

SMILES: CCOc1ccc(/C=C/C(=O)c2ccc(OCC(=O)NCc3ccc4c(c3)OCO4)cc2)cc1
inhibition [1]: inactive

SMILES: COc1cccc2c1C(=O)c1c(O)c3c(c(O)c1C2=O)C[C@@](O)(C(=O)CO)C[C@@H]3O[C@H]1C[C@H](N)[C@H](O)[C@H](C)O1 [DOXORUBICIN HYDROCHLORIDE]
viability at 48 h, 10 µM [3]: 15.6% | IC50 (DU-145 [5]): 210 nM | IC50 (MDA-MB-231 [7]): 540 nM | viability at 48 h, 100 µM [8]: 6.73% | IC50 (U-87 MG [10]): 110 nM

SMILES: COc1ccc(/C=C/C(=O)c2ccc(OCC(=O)NCc3ccc4c(c3)OCO4)cc2)cc1OC
inhibition [1]: inactive

SMILES: COc1ccc(/C=C/C(=O)c2cccc(OCC(=O)Nc3ccc(OC)c(OC)c3)c2)cc1OC
inhibition [1]: 23.3%

SMILES: COc1ccc(/C=C/C(=O)c2ccc(OCC(=O)NCc3ccc4c(c3)OCO4)cc2)cc1
inhibition [1]: inactive

SMILES: O=C(COc1ccc(C(=O)/C=C/c2c(F)cccc2F)cc1)NCc1ccc2c(c1)OCO2
inhibition [1]: inactive

SMILES: COc1cccc(/C=C/C(=O)c2ccc(OCC(=O)Nc3ccc(OC)c(OC)c3)cc2)c1
inhibition [1]: 28.8%

SMILES: COc1ccc(NC(=O)COc2ccc(C(=O)/C=C/c3cc(OC)c(OC)c(OC)c3)cc2)cc1OC
inhibition [1]: 20.6%

SMILES: COc1cc(/C=C/C(=O)c2ccc(OCC(=O)NCc3ccc4c(c3)OCO4)cc2)cc(OC)c1OC
inhibition [1]: inactive

SMILES: COc1c(C)c2c(c(O)c1C/C=C(\C)CCC(=O)O)C(=O)OC2 [MYCOPHENOLIC ACID]
viability at 48 h, 10 µM [3]: 65.2% | IC50 (DU-145 [5]): 2940 nM | viability at 48 h, 10 µM [6]: 63% | IC50 (MDA-MB-231 [7]): 4380 nM | viability at 48 h, 100 µM [8]: 40.7% | IC50 (U-87 MG [10]): 10700 nM

SMILES: O=C(COc1cccc(C(=O)/C=C/c2ccccc2)c1)Nc1ccc2c(c1)COC2=O
Ratio IC50 (MDA-MB-231 [12]): 4 | viability at 48 h, 10 µM [3]: 96.7% | logD at 2 h [4]: 2.79 | IC50 (DU-145 [5]): 1750 nM | inhibition [1]: 93.7% | IC50 (MDA-MB-231 [7]): 1100 nM | viability at 48 h, 100 µM [8]: 67.6% | Ratio IC50 (DU-145 [13]): 1.7 | IC50 (U-87 MG [10]): 3970 nM | solubility at 2 h [11]: 1.55 µM (≈ 0.64 µg/mL) | IC50 [2]: 430 nM

SMILES: COc1ccc(NC(=O)COc2ccc(C(=O)/C=C/c3ccccc3Cl)cc2)cc1OC
inhibition [1]: 25.7%

SMILES: COc1ccc(NC(=O)COc2ccc(C(=O)/C=C/c3cccs3)cc2)cc1OC
inhibition [1]: 24.5%

SMILES: COc1ccc(NC(=O)COc2ccc(C(=O)/C=C/c3ccco3)cc2)cc1OC
inhibition [1]: 21.3%

SMILES: COc1ccc(NC(=O)COc2ccc(C(=O)/C=C/c3c(F)cccc3F)cc2)cc1OC
inhibition [1]: 35.9%

SMILES: COc1cc(/C=C/C(=O)c2cccc(OCC(=O)Nc3ccc4c(c3)COC4=O)c2)cc(OC)c1OC
inhibition [1]: 63.7%

SMILES: COc1cc(C(=O)/C=C/c2cc(OC)c(OC)c(OC)c2)ccc1OCC(=O)Nc1ccc2c(c1)COC2=O
inhibition [1]: 19.9%
